Measured values: ChEMBL document CHEMBL4261563, “Synthesis and in vitro evaluation of substituted 3-cinnamoyl-4-hydroxy-pyran-2-one (CHP) in pursuit of new potential antituberculosis agents” (Medchemcomm, 2018)
Values after ≈ are worked out from the molar mass of the structure shown.

Legend:
[1] = system: Mycobacterium tuberculosis; assay: Antitubercular activity against Mycobacterium tuberculosis H37Rv after 2 weeks by broth microdilution method; type: functional; details: 336 h
In short: (§1)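 Middlebrook 7H9 broth microdilution with 10% ADC, compounds at […] μg ml−1 in duplicate. Each well received mid-log M. tuberculosis H37Rv at ∼1 × 10^5 CFU ml−1, checked by plating 10-fold dilutions on 7H11 agar (37 °C, read at four weeks). Drug-free broth was the negative control. MIC was the lowest concentration (μg ml−1) preventing visible growth after two weeks.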

[2] = system: Mycolicibacterium smegmatis; assay: Antimycobacterial activity against Mycobacterium smegmatis after 72 hrs by broth microdilution method; type: functional
HEK293 = assay: Cytotoxicity against HEK293 cells by MTT assay; type: cell-based, Homo sapiens; details: for IC50: Homo sapiens, HEK293; for Activity: human, hek293
In short: (§2)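 HEK-293 (from NCCS, Pune) treated at 1, 20, 40 and 80 μM, then at 100 μM. Percentage growth inhibition measured by MTT assay. IC50 assigned from whether inhibition reached ≥50% at 100 μM, the highest concentration tested.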

Staphylococcus aureus = assay: Antibacterial activity against Staphylococcus aureus ATCC 25923 after 24 hrs by broth microdilution method; type: functional; details: ATCC 25923, 24 h
In short: (§3)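 Strains revived on Mueller Hinton agar, 37 °C for 24 h. MIC by broth microdilution in MH broth, read after 24 h at 37 °C by visual turbidity, highest concentration tested 128 μg ml−1. Levofloxacin as positive control.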

[3] = system: Staphylococcus epidermidis; assay: Antibacterial activity against Staphylococcus epidermidis ATCC 12228 after 24 hrs by broth microdilution method; type: functional; details: ATCC 12228, 24 h; in short: as §3
Micrococcus luteus = assay: Antibacterial activity against Micrococcus luteus ATCC 10240 after 24 hrs by broth microdilution method; type: functional; details: ATCC 10240, 24 h; in short: as §3
Bacillus subtilis = assay: Antibacterial activity against Bacillus subtilis ATCC 11774 after 24 hrs by broth microdilution method; type: functional; details: ATCC 11774, 24 h; in short: as §3
Escherichia coli = assay: Antibacterial activity against Escherichia coli ATCC 10536 after 24 hrs by broth microdilution method; type: functional; details: ATCC 10536, 24 h; in short: as §3
Enterococcus faecalis = assay: Antibacterial activity against Enterococcus faecalis ATCC 51299 after 24 hrs by broth microdilution method; type: functional; details: ATCC 51299, 24 h; in short: as §3
Pseudomonas aeruginosa = assay: Antibacterial activity against Pseudomonas aeruginosa ATCC 10145 after 24 hrs by broth microdilution method; type: functional; details: ATCC 10145, 24 h; in short: as §3
Klebsiella pneumoniae = assay: Antibacterial activity against Klebsiella pneumoniae ATCC BAA-2146 after 24 hrs by broth microdilution method; type: functional; details: ATCC BAA-2146, 24 h; in short: as §3
[4] = Cytotoxicity against HEK293 cells assessed as growth inhibition at 100 uM by MTT assay relative to control; type: cell-based; details: human, read-out: GI; in short: as §2
[5] = Cytotoxicity against human MCF7 cells assessed as growth inhibition at 100 uM by MTT assay relative to control; type: cell-based; details: read-out: GI
In short: (§4)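 HCT-116, MCF-7 and PC-3 cells (from NCI, USA) exposed to double dilutions from 0.0 to 100 μM. Growth inhibition measured by MTT cell viability assay. Results given as mean ± standard deviation of percentage growth inhibition.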

[6] = Cytotoxicity against human PC3 cells assessed as growth inhibition at 100 uM by MTT assay relative to control; type: cell-based, PC-3; details: read-out: GI; in short: as §4
[7] = Cytotoxicity against human HCT116 cells assessed as growth inhibition at 100 uM by MTT assay relative to control; type: cell-based, HCT-116; details: read-out: GI; in short: as §4
MCF7 = assay: Cytotoxicity against human MCF7 cells assessed as growth inhibition by MTT assay; type: cell-based; details: for Activity: human, mcf7; in short: as §4
PC-3 = assay: Cytotoxicity against human PC3 cells assessed as growth inhibition by MTT assay; type: cell-based; details: for Activity: human, pc-3; in short: as §4
HCT-116 = assay: Cytotoxicity against human HCT116 cells assessed as growth inhibition by MTT assay; type: cell-based; details: for Activity: human, hct-116; in short: as §4
[8] = system: Mycobacterium tuberculosis; assay: Antitubercular activity against Mycobacterium tuberculosis H37Rv; type: functional; in short: as §1
[9] = Selectivity ratio of MIC for Mycobacterium smegmatis to MIC for Mycobacterium tuberculosis H37Rv; type: functional

Structure (SMILES)	MIC [1]	MIC ([2]; read-out: MIC)	IC50 (HEK293)	also measured
COc1cc(/C=C/C(=O)c2c(O)cc(C)oc2=O)ccc1O	32 µg/mL (≈ 106 µM)	> 128 µg/mL	> 100 µM	
CN[C@@H]1[C@H](O[C@H]2[C@H](O[C@H]3[C@H](O)[C@@H](O)[C@H](N=C(N)N)[C@@H](O)[C@@H]3N=C(N)N)O[C@@H](C)[C@]2(O)C=O)O[C@@H](CO)[C@H](O)[C@H]1O [STREPTOMYCIN]	1.25 µg/mL (≈ 2.15 µM)			
CC[C@@H](CO)NCCN[C@@H](CC)CO [ETHAMBUTOL]	2.5 µg/mL (≈ 12.2 µM)			
Cc1cccc(/C=C/C(=O)c2c(O)cc(C)oc2=O)c1	32 µg/mL (≈ 118 µM)	> 128 µg/mL	100 µM	
Cc1cc(O)c(C(=O)/C=C/c2ccc(O)cc2)c(=O)o1	64 µg/mL (≈ 235 µM)	> 128 µg/mL		
Cc1cc(O)c(C(=O)/C=C/c2ccsc2)c(=O)o1	32 to 64 µg/mL (≈ 122 to 244 µM)	> 128 µg/mL		
Cc1cc(O)c(C(=O)/C=C/c2cccc(Br)c2)c(=O)o1	4 to 8 µg/mL (≈ 11.9 to 23.9 µM)	> 128 µg/mL	100 µM	
Cc1cc(O)c(C(=O)/C=C/c2ccccc2C(F)(F)F)c(=O)o1	8 µg/mL (≈ 24.7 µM)	> 128 µg/mL		
Cc1ccc(/C=C/C(=O)c2c(O)cc(C)oc2=O)cc1	8 µg/mL (≈ 29.6 µM)	> 128 µg/mL	> 100 µM	
COc1cccc(/C=C/C(=O)c2c(O)cc(C)oc2=O)c1	8 to 16 µg/mL (≈ 27.9 to 55.9 µM)	> 128 µg/mL		
COc1cc(/C=C/C(=O)c2c(O)cc(C)oc2=O)cc(OC)c1OC	8 µg/mL (≈ 23.1 µM)	> 128 µg/mL	100 µM	
Cc1cc(O)c(C(=O)/C=C/c2ccccc2)c(=O)o1	4 µg/mL (≈ 15.6 µM)	> 128 µg/mL		MIC (Staphylococcus aureus): > 128 µg/mL; MIC [3]: > 128 µg/mL; MIC (Micrococcus luteus): > 128 µg/mL; MIC (Bacillus subtilis): > 128 µg/mL; MIC (Escherichia coli): > 128 µg/mL; MIC (Enterococcus faecalis): > 128 µg/mL; MIC (Pseudomonas aeruginosa): > 128 µg/mL; MIC (Klebsiella pneumoniae): 128 µg/mL (≈ 499 µM); Activity (HEK293): Dose-dependent effect; inhibition at 100 µM [4]: 38 to 44%; inhibition at 100 µM [5]: 38 to 44%; inhibition at 100 µM [6]: 38 to 44%; inhibition at 100 µM [7]: 50%; Activity (MCF7): Dose-dependent effect; Activity (PC-3): Dose-dependent effect; Activity (HCT-116): Dose-dependent effect
CCOc1ccc(/C=C/C(=O)c2c(O)cc(C)oc2=O)cc1	256 µg/mL (≈ 852 µM)	> 128 µg/mL		
Cc1cc(O)c(C(=O)/C=C/c2cccc(O)c2)c(=O)o1	8 to 16 µg/mL (≈ 29.4 to 58.8 µM)	> 128 µg/mL	> 100 µM	
CO[C@H]1/C=C/O[C@@]2(C)Oc3c(C)c(O)c4c(O)c(c(/C=N/N5CCN(C)CC5)c(O)c4c3C2=O)NC(=O)/C(C)=C\C=C\[C@H](C)[C@H](O)[C@@H](C)[C@@H](O)[C@@H](C)[C@H](OC(C)=O)[C@@H]1C [RIFAMPIN]	0.078 µg/mL (≈ 0.0948 µM)			MIC [8]: 0.2 µg/mL (≈ 0.243 µM); Selectivity ratio [9]: 500
COc1cc(C(F)(F)F)ccc1/C=C/C(=O)c1c(O)cc(C)oc1=O	256 µg/mL (≈ 723 µM)	> 128 µg/mL	100 µM	
COc1ccc(/C=C/C(=O)c2c(O)cc(C)oc2=O)cc1	32 µg/mL (≈ 112 µM)	> 128 µg/mL	100 µM	
COc1ccc(OC)c(/C=C/C(=O)c2c(O)cc(C)oc2=O)c1	4 to 8 µg/mL (≈ 12.6 to 25.3 µM)	> 128 µg/mL	100 µM	
Cc1cc(O)c(C(=O)/C=C/c2ccc(C(F)(F)F)cc2)c(=O)o1	256 µg/mL (≈ 790 µM)	> 128 µg/mL	100 µM	
C[C@H]1COc2c(N3CCN(C)CC3)c(F)cc3c(=O)c(C(=O)O)cn1c23.C[C@H]1COc2c(N3CCN(C)CC3)c(F)cc3c(=O)c(C(=O)O)cn1c23.O [LEVOFLOXACIN]	2.5 µg/mL	2.5 µg/mL		MIC (Staphylococcus aureus): 0.078 to 0.156 µg/mL; MIC [3]: 0.039 to 0.078 µg/mL; MIC (Micrococcus luteus): 0.078 µg/mL; MIC (Bacillus subtilis): 0.39 µg/mL; MIC (Escherichia coli): 0.078 µg/mL; MIC (Enterococcus faecalis): 0.156 µg/mL; MIC (Pseudomonas aeruginosa): 0.312 to 0.625 µg/mL; MIC (Klebsiella pneumoniae): 0.625 to 1.25 µg/mL
CCOc1cccc(/C=C/C(=O)c2c(O)cc(C)oc2=O)c1	4 µg/mL (≈ 13.3 µM)	> 128 µg/mL	80 to 100 µM	MIC (Staphylococcus aureus): > 128 µg/mL; MIC [3]: > 128 µg/mL; MIC (Micrococcus luteus): > 128 µg/mL; MIC (Bacillus subtilis): > 128 µg/mL; MIC (Escherichia coli): > 128 µg/mL; MIC (Enterococcus faecalis): > 128 µg/mL; MIC (Pseudomonas aeruginosa): > 128 µg/mL; MIC (Klebsiella pneumoniae): 128 µg/mL (≈ 426 µM); Activity (HEK293): Dose-dependent effect; inhibition at 100 µM [4]: 67 to 70%; inhibition at 100 µM [5]: 67 to 70%; inhibition at 100 µM [6]: 67 to 70%; inhibition at 100 µM [7]: 67 to 70%; IC50 (MCF7; Homo sapiens, MCF7): 80 µM; Activity (MCF7): Dose-dependent effect; IC50 (PC-3; Homo sapiens, PC-3): 80 µM; Activity (PC-3): Dose-dependent effect; IC50 (HCT-116; Homo sapiens, HCT-116): 80 µM; Activity (HCT-116): Dose-dependent effect
Cc1cc(O)c(C(=O)/C=C/c2cccc(C(F)(F)F)c2)c(=O)o1	256 µg/mL (≈ 790 µM)	> 128 µg/mL	> 100 µM	
Cc1cc(O)c(C(=O)/C=C/c2cc(Br)cs2)c(=O)o1	4 to 8 µg/mL (≈ 11.7 to 23.4 µM)	> 128 µg/mL	100 µM	
NNC(=O)c1ccncc1 [ISONIAZID]	0.312 µg/mL (≈ 2.28 µM)			MIC [2]: 25 µg/mL (≈ 182 µM); MIC [8]: 0.02 µg/mL (≈ 0.146 µM); Selectivity ratio [9]: 1000
Cc1cc(O)c(C(=O)/C=C/c2ccc(Br)cc2)c(=O)o1	8 to 16 µg/mL (≈ 23.9 to 47.7 µM)	> 128 µg/mL	100 µM	
Cc1cc(O)c(C(=O)/C=C/c2ccccc2O)c(=O)o1	8 to 16 µg/mL (≈ 29.4 to 58.8 µM)	> 128 µg/mL		
COc1ccccc1/C=C/C(=O)c1c(O)cc(C)oc1=O	32 to 64 µg/mL (≈ 112 to 224 µM)	> 128 µg/mL		
COc1cc(OC)c(OC)cc1/C=C/C(=O)c1c(O)cc(C)oc1=O	8 µg/mL (≈ 23.1 µM)	> 128 µg/mL	100 µM	
Cc1cc(O)c(C(=O)/C=C/c2ccco2)c(=O)o1	16 to 32 µg/mL (≈ 65 to 130 µM)	> 128 µg/mL		
Cc1cc(O)c(C(=O)/C=C/c2ccccc2Cl)c(=O)o1	16 µg/mL (≈ 55 µM)	> 128 µg/mL	> 100 µM	
